Data set [1] has as its system Human immunodeficiency virus 1. Nature of the data set: Antiviral activity against HIV1 isolate BAL infected in PHA-stimulated human PBMC assessed as reduction in p24 level after 7 days by ELISA. The data set is classed as functional, organism-based. Put shortly:
(§1)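 Donor PBMCs in R-3 medium (RPMI 1640, 15−20% FBS, 5% IL-2, penicillin/streptomycin, 2 mM L-glutamine), PHA-stimulated (2−3 μg/mL) 7 days; 1 × 10^5 cells/well with compound, challenged with 1000 TCID50 virus. p24 in supernatant by ELISA after 7 days. Seven concentrations (5, 1, 0.2, 0.04, 0.008, […], 0 μg/mL); IC50 versus no-drug wells; AZT positive control; three experiments, each triplicate.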

The next data set concerns A549. The data set is described as follows: Cytotoxicity against human A549 cells at 19 uM after 48 hrs by CellTiter 96 AQueous one solution cell proliferation assay. The data set is classed as cell-based. Particulars: a549, 48 h. Summed up:
(§2)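 About 5000 cells/well in DMEM with FBS and penicillin/streptomycin; compound in DMSO added next day, 24 h at 37 °C, 5% CO2, then medium replaced. At 48 h after addition, CellTiter 96 Aqueous One added for 4 h, stopped with 10% SDS, absorbance read at 450 nm.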

Data set [2] concerns Human immunodeficiency virus 1. The data set is described as follows: Antiviral activity against HIV1/VSV-G pseudovirus infected in human A549 cells assessed as downregulation of U5/gag gene expression at 0.005 ug/ml after 48 hrs by Taqman-based real-time PCR analysis. The data set is classed as functional. Particulars: Human immunodeficiency virus 1, A549, 48 h. Summed up:
(§3)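 A549 cells infected with VSV-G/HIV pseudovirus while treated with compound or AZT, 10-fold dilutions from 5 μg/mL, triplicate. After 48 h, cells processed for reverse transcription and TaqMan real-time PCR. R/U5 amplicon reads early transcripts, U5/gag reads late transcripts; GAPDH and 18S as internal controls.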

Data set [3] relates to Human immunodeficiency virus 1. Nature of the data set: Antiviral activity against NRTI-resistant HIV1 isolate 1617-1 infected in PHA-stimulated human PBMC assessed as reduction in p24 level after 7 days by ELISA. The data set is classed as functional, organism-based. To be noted: Human immunodeficiency virus 1, isolate 1617-1, PBMC, 168 h. Summed up: as §1
Background: In an ELISA, binding on a coated surface is turned into a signal by an enzyme label.

The test system of data set [4] is Human immunodeficiency virus 1. Nature of the data set: Antiviral activity against HIV1 isolate 89.6 infected in PHA-stimulated human PBMC assessed as reduction in p24 level after 7 days by ELISA. The data set is classed as functional, organism-based. Put shortly:
as §1

For data set [5], the system named is Human immunodeficiency virus 1. The data set is described as follows: Antiviral activity against HIV1 isolate LAV0.04 infected in PHA-stimulated human PBMC assessed as reduction in p24 level after 7 days by ELISA. The data set is classed as functional, organism-based. Summed up:
as §1

Data set [6] relates to Human immunodeficiency virus 1. The data set is described as follows: Antiviral activity against NNRTI-resistant HIV1 isolate N119 infected in PHA-stimulated human PBMC assessed as reduction in p24 level after 7 days by ELISA. The data set is classed as functional, organism-based. Particulars: Human immunodeficiency virus 1, isolate N119, PBMC, 168 h. Put shortly:
as §1

The next data set concerns HeLa. The data set is described as follows: Cytotoxicity against human HeLa cells at 19 uM after 48 hrs by CellTiter 96 AQueous one solution cell proliferation assay. The data set is classed as cell-based. Put shortly:
as §2

For data set [7], the system named is Human immunodeficiency virus 1. The data set is described as follows: Antiviral activity against HIV1 virions derived from […] or HIV/HA virions infected 293T cells using human A549 cells as target cells assessed as inhibition of viral replication using compound pre-mixed virions followed by incubation with target cells for 24 hrs by luciferase reporter gene assay based defective HIV1 pseudoviral assay. To be noted: Human immunodeficiency virus 1, 24 h. The data set is classed as functional, organism-based. Put shortly:
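Pseudovirions made by cotransfecting 293T cells with VSV-G, or HA plus NA, envelope plasmids and pNL4-3-Luc.R-.E- vector; supernatant collected at 48 h and filtered. A549 cells, 0.5 × 10^5/well in DMEM. Virus (~2 × 10^6 RLUs) premixed with sample, incubated with cells 24 h, then medium replaced. Luciferase read in lysates 48 h postinfection. Three experiments, each triplicate.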

For data set [8], the system named is Human immunodeficiency virus 1. The data set is described as follows: Antiviral activity against HIV1 isolate SF162 infected in PHA-stimulated human PBMC assessed as reduction in p24 level after 7 days by ELISA. The data set is classed as functional, organism-based. Put shortly:
as §1

A short description of data set [9]: Cytotoxicity against human PBMC after 48 hrs by CellTiter 96 AQueous one solution cell proliferation assay. The data set is classed as cell-based.
Data set [10] relates to Human immunodeficiency virus 1. Nature of the data set: Antiviral activity against HIV1 isolate LAV infected in PHA-stimulated human PBMC assessed as reduction in p24 level after 7 days by ELISA. The data set is classed as functional, organism-based. To be noted: Human immunodeficiency virus 1, isolate LAV, 168 h. Summed up: as §1
In data set [11] the test system is Human immunodeficiency virus 1. Nature of the data set: Antiviral activity against HIV1/VSV-G pseudovirus infected in human A549 cells assessed as downregulation of R/U5 gene expression at 0.005 ug/ml after 48 hrs by Taqman-based real-time PCR analysis. The data set is classed as functional. To be noted: Human immunodeficiency virus 1, A549, 48 h. Summed up:
as §3
On the technique in general: Quantitative PCR measures a nucleic acid by following its amplification.

For data set [12], the system named is Human immunodeficiency virus 1. Nature of the data set: Antiviral activity against HIV1/VSV-G pseudovirus infected in human A549 cells assessed as downregulation of R/U5 gene expression after 48 hrs by Taqman-based real-time PCR analysis. The data set is classed as functional. Summed up: as §3
The test system of data set [13] is Human immunodeficiency virus 1. The data set is described as follows: Antiviral activity against HIV1/VSV-G pseudovirus infected in human A549 cells assessed as downregulation of U5/gag gene expression after 48 hrs by Taqman-based real-time PCR analysis. The data set is classed as functional. Put shortly: as §3
Where [14] appears, read: Human immunodeficiency virus 1, isolate BAL, PBMC, 168 h.
The mark [15] stands for this setting: Human immunodeficiency virus 1, isolate 89.6, PBMC, 168 h.
Setting [16] is: Human immunodeficiency virus 1, isolate LAV0.04, PBMC, 168 h.
Where [17] appears, read: Human immunodeficiency virus 1, isolate SF162, PBMC, 168 h.

Consider six compounds from ChEMBL document CHEMBL4190218, “Potent Inhibitor of Drug-Resistant HIV-1 Strains Identified from the Medicinal Plant Justicia gendarussa” (J Nat Prod, 2017).

Usually IC50 stands for the concentration needed to halve the response being measured. What is called inhibition is how much of the control response was suppressed. By CC50 is commonly meant the concentration giving 50% cytotoxicity.

Some results are limits rather than exact numbers.

On to `COc1cc2c(O[C@@H]3O[C@H](C)[C@@H](O)[C@H](O)[C@H]3O)c3c(c(-c4ccc5c(c4)OCO5)c2cc1OC)C(=O)OC3` [PATENTIFLORIN A], for which the Activity result in [1] was “Dose-dependent effect”; in the data set on A549, “Non-Toxic”; in data set [4], “Dose-dependent effect”; in data set [5] it was “Dose-dependent effect”; in the data set with HeLa, “Non-Toxic”; in data set [8], “Dose-dependent effect”. For the same compound, the IC50 in data set [1] (setting [14]) was 0.03 µM; in data set [1] (pbmc) it was 0.032 µM; in [3] it was 0.061 µM; in data set [4] (setting [15]), 0.032 µM; in [4] (pbmc) it was 0.031 µM; in data set [5] (setting [16]) it was 0.024 µM. The IC50 was 0.032 µM in [5] (pbmc); 0.047 µM in data set [6]; 0.0269 to 0.027 µM in data set [7]; 0.037 µM in data set [8] (setting [17]); 0.03 µM in data set [8] (pbmc); 0.108 µM in [10]. Besides, the inhibition at 0.005 µg/mL in [2] and in data set [11] was 75% in each case. This compound also came in with a CC50 at 48 h in data set [9] of 75 µM.

For `COc1cc2c(O[C@@H]3OC[C@@H](O)[C@H](O)[C@H]3O)c3c(c(-c4ccc5c(c4)OCO5)c2cc1OC)C(=O)OC3`, the IC50 in data set [7] turned out to be 0.51 µM.

As to `COc1cc2c(O)c3c(c(-c4ccc5c(c4)OCO5)c2cc1OC)C(=O)OC3` [DIPHYLLIN], the IC50 in data set [7] is 1.71 µM.

In the case of `Cc1ccnc2c1NC(=O)c1cccnc1N2C1CC1` [NEVIRAPINE], the IC50 is 0.156 µM in data set [3], greater than 100 µM in data set [6] and 0.532 µM in [10].

Consider `Cc1cn([C@H]2C[C@H](N=[N+]=[N-])[C@@H](CO)O2)c(=O)[nH]c1=O` [ZIDOVUDINE], for which the Activity result in [12], in data set [1], in data set [4], in data set [5], in data set [13] and in data set [8] was “Dose-dependent effect” in each case. In addition, the “inhibition (INH)” value in [12] and in [13] was 40% throughout. For the same compound, the IC50 in data set [1] (setting [14]) is 0.077 µM; in data set [3], 3.51 µM; in [4] (setting [15]) it was 0.095 µM; in data set [5] (setting [16]), 0.079 µM; in data set [6], 0.0052 µM; in [8] (setting [17]) it was 0.085 µM. Besides, in data set [10], the IC50 turned out to be 0.072 µM.

In the case of `COc1cc2c(O[C@@H]3O[C@H](CO)[C@@H](O)[C@H](O)[C@H]3O)c3c(c(-c4ccc5c(c4)OCO5)c2cc1OC)C(=O)OC3`, in data set [7], the 50% inhibitory concentration (IC50) stood at 0.77 µM.
